In ChEMBL document CHEMBL3046000, “Design and synthesis of 1-(benzothiazol-5-yl)-1H-1,2,4-triazol-5-ones as protoporphyrinogen oxidase inhibitors” (Bioorg Med Chem, 2013):

Legend:
Sonchus asper = test: Post-emergence herbicidal activity against Sonchus asper assessed as plant growth inhibition at 75 g ai/ha; assay type: functional; settings: read-out: GI
Outline: (§1)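 Compounds formulated as 100 g/L emulsifiable concentrates in DMF with Tween-80 as emulsifier, then diluted with water. Sprayed post-emergence onto pot-grown plants in a greenhouse, with broadleaf weeds at the 2-leaf stage and grasses at the 1-leaf stage. Clay soil with 1.6% organic matter and CEC 12.1 […]; relative humidity about 50%. Rate (g ai/ha) = active ingredient ÷ pot surface area. Untreated and DMF + Tween-80 solvent controls.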

Brassica juncea [1] = test: Post-emergence herbicidal activity against Brassica juncea seedlings assessed as plant growth inhibition at 37.5 g ai/ha measured 15 days after compound treatment under greenhouse conditions; assay type: functional; settings: 360 h, read-out: GI
Amaranthus retroflexus [2] = test: Post emergence herbicidal activity against Amaranthus retroflexus seedlings assessed as plant growth inhibition at 37.5 g ai/ha measured 15 days after compound treatment under greenhouse conditions; assay type: functional; settings: 360 h, read-out: GI
Setaria faberi [3] = test: Post-emergence herbicidal activity against Setaria faberi (Giant Foxtail) seedlings assessed as plant growth inhibition at 37.5 g ai/ha measured 15 days after compound treatment under greenhouse conditions; assay type: functional; settings: 360 h, read-out: GI
Veronica polita = test: Post-emergence herbicidal activity against Veronica polita assessed as plant growth inhibition at 75 g ai/ha; assay type: functional; settings: read-out: GI; outline: as §1
Chenopodium album [4] = test: Post-emergence herbicidal activity against Chenopodium album seedlings assessed as plant growth inhibition at 37.5 g ai/ha measured 15 days after compound treatment under greenhouse conditions; assay type: functional; settings: 360 h, read-out: GI
Cerastium arvense = test: Post-emergence herbicidal activity against Cerastium arvense assessed as plant growth inhibition at 75 g ai/ha; assay type: functional; settings: read-out: GI; outline: as §1
Capsella bursa-pastoris = test: Post-emergence herbicidal activity against Capsella bursa-pastoris assessed as plant growth inhibition at 75 g ai/ha; assay type: functional; settings: read-out: GI; outline: as §1
Digitaria sanguinalis [5] = test: Post-emergence herbicidal activity against Digitaria sanguinalis (hairy crabgrass) seedlings assessed as plant growth inhibition at 37.5 g ai/ha measured 15 days after compound treatment under greenhouse conditions; assay type: functional; settings: 360 h, read-out: GI
Amaranthus retroflexus [6] = test: Post emergence herbicidal activity against Amaranthus retroflexus seedlings assessed as plant growth inhibition at 75 g ai/ha measured 15 days after compound treatment under greenhouse conditions; assay type: functional; settings: 360 h, read-out: GI
[7] = Phytotoxicity against 4-leaf stage Glycine max (soybean) plants assessed as plant growth inhibition at 150 g ai/ha applied through spraying measured 30 days after compound treatment under greenhouse conditions; assay type: organism-based; settings: in vivo, read-out: GI
[8] = Phytotoxicity against four-leaf stage Brassica napus (oilseed rape) plants assessed as plant growth inhibition at 150 g ai/ha applied through spraying measured 30 days after compound treatment under greenhouse conditions; assay type: organism-based; settings: in vivo, read-out: GI
Solanum nigrum = test: Post-emergence herbicidal activity against Solanum nigrum (black nightshade) assessed as plant growth inhibition at 75 g ai/ha; assay type: functional; settings: read-out: GI; outline: as §1
Setaria faberi [9] = test: Post-emergence herbicidal activity against Setaria faberi (Giant Foxtail) seedlings assessed as plant growth inhibition at 75 g ai/ha measured 15 days after compound treatment under greenhouse conditions; assay type: functional; settings: 360 h, read-out: GI
Digitaria sanguinalis [10] = test: Post-emergence herbicidal activity against Digitaria sanguinalis (hairy crabgrass) seedlings assessed as plant growth inhibition at 150 g ai/ha measured 15 days after compound treatment under greenhouse conditions; assay type: functional; settings: 360 h, read-out: GI
Senna tora = test: Post-emergence herbicidal activity against Senna tora assessed as plant growth inhibition at 75 g ai/ha; assay type: functional; settings: read-out: GI; outline: as §1
Chenopodium album [11] = test: Post-emergence herbicidal activity against Chenopodium album seedlings assessed as plant growth inhibition at 75 g ai/ha measured 15 days after compound treatment under greenhouse conditions; assay type: functional; settings: 360 h, read-out: GI
Amaranthus spinosus = test: Post-emergence herbicidal activity against Amaranthus spinosus assessed as plant growth inhibition at 75 g ai/ha; assay type: functional; settings: read-out: GI; outline: as §1
Polygonum humifusum = test: Post-emergence herbicidal activity against Polygonum humifusum assessed as plant growth inhibition at 75 g ai/ha; assay type: functional; settings: read-out: GI; outline: as §1
[12] = Phytotoxicity against 4-leaf stage Glycine max (soybean) plants assessed as plant growth inhibition at 75 g ai/ha applied through spraying measured 30 days after compound treatment under greenhouse conditions; assay type: organism-based; settings: in vivo, read-out: GI
Brassica juncea [13] = test: Post-emergence herbicidal activity against Brassica juncea seedlings assessed as plant growth inhibition at 75 g ai/ha measured 15 days after compound treatment under greenhouse conditions; assay type: functional; settings: 360 h, read-out: GI
Ammannia baccifera = test: Post-emergence herbicidal activity against Ammannia baccifera assessed as plant growth inhibition at 75 g ai/ha; assay type: functional; settings: read-out: GI; outline: as §1
[14] = target: T1, Protoporphyrinogen oxidase, chloroplastic (Nicotiana tabacum, UniProt O24163); test: Inhibition of Nicotiana tabacum (tobacco) recombinant PPO assessed as protoporphyrin IX formation at room temperature by fluorimetric assay
T1 sequence (O24163 whole entry): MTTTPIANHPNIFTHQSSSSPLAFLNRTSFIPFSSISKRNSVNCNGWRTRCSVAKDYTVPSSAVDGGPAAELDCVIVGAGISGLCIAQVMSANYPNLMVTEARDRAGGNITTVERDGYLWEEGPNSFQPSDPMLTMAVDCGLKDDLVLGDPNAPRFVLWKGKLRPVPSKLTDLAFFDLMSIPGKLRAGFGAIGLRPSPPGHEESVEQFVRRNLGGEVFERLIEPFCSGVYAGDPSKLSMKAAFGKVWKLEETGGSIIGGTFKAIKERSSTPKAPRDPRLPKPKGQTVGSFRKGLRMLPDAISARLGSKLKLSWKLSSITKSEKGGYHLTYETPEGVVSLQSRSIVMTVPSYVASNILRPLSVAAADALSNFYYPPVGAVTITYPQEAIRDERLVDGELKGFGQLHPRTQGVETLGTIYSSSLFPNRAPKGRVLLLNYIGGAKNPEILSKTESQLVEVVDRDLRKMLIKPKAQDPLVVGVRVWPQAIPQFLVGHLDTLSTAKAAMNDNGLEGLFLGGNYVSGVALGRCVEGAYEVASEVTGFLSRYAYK

Phytolacca acinosa = test: Post-emergence herbicidal activity against Raddix phytolaccae assessed as plant growth inhibition at 75 g ai/ha; assay type: functional; settings: read-out: GI; outline: as §1
Eleusine indica = test: Post-emergence herbicidal activity against Eleusine indica assessed as plant growth inhibition at 75 g ai/ha; assay type: functional; settings: read-out: GI; outline: as §1
Echinochloa crus-galli [15] = test: Post emergence herbicidal activity against Echinochloa crus-galli (barnyard grass) seedlings assessed as plant growth inhibition at 75 g ai/ha measured 15 days after compound treatment under greenhouse conditions; assay type: functional; settings: 360 h, read-out: GI
[16] = Phytotoxicity against four-leaf stage Gossypium hirsutum (cotton) plants assessed as plant growth inhibition at 150 g ai/ha applied through spraying measured 30 days after compound treatment under greenhouse conditions; assay type: organism-based; settings: in vivo, read-out: GI
[17] = Phytotoxicity against 4-leaf stage Triticum aestivum (wheat) plants assessed as plant growth inhibition at 150 g ai/ha applied through spraying measured 30 days after compound treatment under greenhouse conditions; assay type: organism-based; settings: in vivo, read-out: GI
Amaranthus retroflexus [18] = test: Post emergence herbicidal activity against Amaranthus retroflexus seedlings assessed as plant growth inhibition at 150 g ai/ha measured 15 days after compound treatment under greenhouse conditions; assay type: functional; settings: 360 h, read-out: GI
Echinochloa crus-galli [19] = test: Post emergence herbicidal activity against Echinochloa crus-galli (barnyard grass) seedlings assessed as plant growth inhibition at 150 g ai/ha measured 15 days after compound treatment under greenhouse conditions; assay type: functional; settings: 360 h, read-out: GI
Ludwigia prostrata = test: Post-emergence herbicidal activity against Ludwigia prostrata assessed as plant growth inhibition at 75 g ai/ha; assay type: functional; settings: read-out: GI; outline: as §1
Symphyotrichum subulatum = test: Post-emergence herbicidal activity against Symphyotrichum subulatum assessed as plant growth inhibition at 75 g ai/ha; assay type: functional; settings: read-out: GI; outline: as §1
Echinochloa crus-galli [20] = test: Post emergence herbicidal activity against Echinochloa crus-galli (barnyard grass) seedlings assessed as plant growth inhibition at 37.5 g ai/ha measured 15 days after compound treatment under greenhouse conditions; assay type: functional; settings: 360 h, read-out: GI
Setaria faberi [21] = test: Post-emergence herbicidal activity against Setaria faberi (Giant Foxtail) seedlings assessed as plant growth inhibition at 150 g ai/ha measured 15 days after compound treatment under greenhouse conditions; assay type: functional; settings: 360 h, read-out: GI
Chenopodium album [22] = test: Post-emergence herbicidal activity against Chenopodium album seedlings assessed as plant growth inhibition at 150 g ai/ha measured 15 days after compound treatment under greenhouse conditions; assay type: functional; settings: 360 h, read-out: GI
Alkekengi officinarum = test: Post-emergence herbicidal activity against Physalis alkekengi assessed as plant growth inhibition at 75 g ai/ha; assay type: functional; settings: read-out: GI; outline: as §1
Digitaria sanguinalis [23] = test: Post-emergence herbicidal activity against Digitaria sanguinalis (hairy crabgrass) seedlings assessed as plant growth inhibition at 75 g ai/ha measured 15 days after compound treatment under greenhouse conditions; assay type: functional; settings: 360 h, read-out: GI
Myosoton aquaticum = test: Post-emergence herbicidal activity against Myosoton aquaticum assessed as plant growth inhibition at 75 g ai/ha; assay type: functional; settings: read-out: GI; outline: as §1
[24] = Phytotoxicity against four-leaf stage Zea mays cv. Anjou (maize) plants assessed as plant growth inhibition at 150 g ai/ha applied through spraying measured 30 days after compound treatment under greenhouse conditions; assay type: organism-based; settings: in vivo, read-out: GI
Brassica juncea [25] = test: Post-emergence herbicidal activity against Brassica juncea seedlings assessed as plant growth inhibition at 150 g ai/ha measured 15 days after compound treatment under greenhouse conditions; assay type: functional; settings: 360 h, read-out: GI
Commelina communis = test: Post-emergence herbicidal activity against Commelina communis (Asiatic dayflower) assessed as plant growth inhibition at 75 g ai/ha; assay type: functional; settings: read-out: GI; outline: as §1
[26] = Phytotoxicity against four-leaf stage Oryza sativa (rice) plants assessed as plant growth inhibition at 150 g ai/ha applied through spraying measured 30 days after compound treatment under greenhouse conditions; assay type: organism-based; settings: in vivo, read-out: GI
Boehmeria nivea = test: Post-emergence herbicidal activity against Boehmeria nivea assessed as plant growth inhibition at 75 g ai/ha; assay type: functional; settings: read-out: GI; outline: as §1

Compound: Cc1nn(-c2cc(NS(C)(=O)=O)c(Cl)cc2Cl)c(=O)n1C(F)F [SULFENTRAZONE]
- inhibition of growth at 75 g/ha (Sonchus asper): 100%
- inhibition of growth at 37.5 g/ha (Brassica juncea [1]): 80%
- inhibition of growth at 37.5 g/ha (Amaranthus retroflexus [2]): 80%
- inhibition of growth at 37.5 g/ha (Setaria faberi [3]): 60%
- inhibition of growth at 75 g/ha (Veronica polita): 100%
- inhibition of growth at 37.5 g/ha (Chenopodium album [4]): 60%
- inhibition of growth at 75 g/ha (Cerastium arvense): > 90%
- inhibition of growth at 75 g/ha (Capsella bursa-pastoris): 100%
- inhibition of growth at 37.5 g/ha (Digitaria sanguinalis [5]): < 50%
- inhibition of growth at 75 g/ha (Amaranthus retroflexus [6]): ≥ 90%
- inhibition at 720 h [7]: 20%
- inhibition at 720 h [8]: 100%
- inhibition of growth at 75 g/ha (Solanum nigrum): 100%
- inhibition of growth at 75 g/ha (Setaria faberi [9]): 80%
- inhibition of growth at 150 g/ha (Digitaria sanguinalis [10]): 60%
- inhibition of growth at 75 g/ha (Senna tora): > 90%
- inhibition of growth at 75 g/ha (Chenopodium album [11]): ≥ 90%
- inhibition of growth at 75 g/ha (Amaranthus spinosus): 100%
- inhibition of growth at 75 g/ha (Polygonum humifusum): 100%
- inhibition at 720 h [12]: 10%
- inhibition of growth at 75 g/ha (Brassica juncea [13]): ≥ 90%
- inhibition of growth at 75 g/ha (Ammannia baccifera): 100%
- Ki [14]: 30 nM
- inhibition of growth at 75 g/ha (Phytolacca acinosa): 100%
- inhibition of growth at 75 g/ha (Eleusine indica): 100%
- inhibition of growth at 75 g/ha (Echinochloa crus-galli [15]): ≥ 90%
- inhibition at 720 h [16]: 100%
- inhibition at 720 h [17]: 20%
- inhibition of growth at 150 g/ha (Amaranthus retroflexus [18]): ≥ 90%
- inhibition of growth at 150 g/ha (Echinochloa crus-galli [19]): ≥ 90%
- inhibition of growth at 75 g/ha (Ludwigia prostrata): 100%
- inhibition of growth at 75 g/ha (Symphyotrichum subulatum): 100%
- inhibition of growth at 37.5 g/ha (Echinochloa crus-galli [20]): 80%
- inhibition of growth at 150 g/ha (Setaria faberi [21]): ≥ 90%
- inhibition of growth at 150 g/ha (Chenopodium album [22]): ≥ 90%
- inhibition of growth at 75 g/ha (Alkekengi officinarum): 100%
- inhibition of growth at 75 g/ha (Digitaria sanguinalis [23]): 50%
- inhibition of growth at 75 g/ha (Myosoton aquaticum): > 90%
- inhibition at 720 h [24]: 70%
- inhibition of growth at 150 g/ha (Brassica juncea [25]): ≥ 90%
- inhibition of growth at 75 g/ha (Commelina communis): 100%
- inhibition at 720 h [26]: 70%
- inhibition of growth at 75 g/ha (Boehmeria nivea): 100%
